Measured values pooled from the literature.
KIT D816H: Mast/stem cell growth factor receptor Kit (KIT, Homo sapiens, UniProt P10721, D816H)
KIT: Mast/stem cell growth factor receptor Kit (KIT, Homo sapiens, UniProt P10721)
KIT T670I/V559D: Mast/stem cell growth factor receptor Kit (KIT, Homo sapiens, UniProt P10721, T670I/V559D)
KIT autoinhibited: Mast/stem cell growth factor receptor Kit, autoinhibited (KIT, Homo sapiens, UniProt P10721)

SMILES | target | assay | conditions | measurement | value
CO[C@@H]1[C@H](N(C)C(=O)c2ccccc2)C[C@H]2O[C@]1(C)n1c3ccccc3c3c4c(c5c6ccccc6n2c5c31)C(=O)NC4 | KIT D816H | enzyme activity, inhibitor | 1 µM | inhibition | 98%
CN1CCN(C(=O)c2ccc(NC(=O)Nc3ccc(N(C)c4ccnc(Nc5ccc(CS(C)(=O)=O)cc5)n4)cc3)cc2)CC1 | KIT | binding, competition with immobilised ligand | 1 µM | remaining binding | 0%
C=CC(=O)N1CCC([C@@H]2CCNc3c(C(N)=O)c(-c4ccc(Oc5ccccc5)cc4)nn32)CC1 | KIT | enzyme activity, inhibitor | 1 µM | inhibition | 17%
N#Cc1ccc(NC(=O)Nc2ccccc2)cc1 | KIT | cell-free assay, competition with immobilised ligand | 25 µM | remaining binding | 49%
Cc1ccc(NC(=O)c2ccnc(C(F)(F)F)c2)cc1-c1cc(OCCO)nc(N2CCOCC2)c1 | KIT D816H | binding | 1 µM | remaining binding | 99%
COc1ccc2oc(-c3ccc4nc(N)oc4c3)c/c(=N\c3ccccc3NC(=O)CCN)c2c1 | KIT | binding | 1 µM | remaining binding | 111%
C#Cc1cnc(Nc2ccnc(CO)c2)nc1Nc1ccccc1S(C)(=O)=NC#N (stereo not drawn) | KIT T670I/V559D | cell-free assay | 1 µM | remaining signal | 79%
C1=C/COCc2cc(ccc2OCCN2CCCC2)Nc2nccc(n2)-c2cccc(c2)COC/1 | KIT autoinhibited | binding | 0.1 µM | remaining binding | 17%
C[C@H]1CC[C@H](n2c3cnccc3c3cnc(Nc4ccc5c(n4)CCN(C(=O)CO)C5)nc32)CC1 | Mast/stem cell growth factor receptor Kit (KIT, Homo sapiens, UniProt P10721, A829P) | cell-free assay | 1 µM | remaining signal | 36%
CC#CC(=O)N1CCC[C@H]1c1nc(-c2ccc(C(=O)Nc3ccccn3)cc2)c2c(N)nccn12 | Mast/stem cell growth factor receptor Kit (KIT, Homo sapiens, UniProt P10721, L576P) | enzyme activity, inhibitor | 1 µM | inhibition | 13%
CCCCC(=O)Nc1ccc(-c2ccc3ncn(CCC)c(=O)c3c2)cn1 | KIT autoinhibited | binding, competition with immobilised ligand | 0.5 µM | remaining binding | 97%
COc1ccc2[nH]c3c4[nH]c5ccc(OC)cc5c4c4c(c3c2c1)C(=O)NC4=O | KIT T670I/V559D | binding | 1 µM | remaining binding | 49%
